Consider ten compounds from ChEMBL document CHEMBL3593200, “NO-donor thiacarbocyanines as multifunctional agents for Alzheimer's disease” (Bioorg Med Chem, 2015).

Activity calls are given as the source filed them. The rule behind the calls is not given here.

The nature of data set [1]: Cytotoxicity against human hCMEC/D3 cells at 10 to 20 uM after 18 hrs by lactate dehydrogenase assay. It is filed as cell-based. The conditions noted are these: hcmec/d3, 18 h.
Data set [2] can be described thus: Cytotoxicity against human hCMEC/D3 cells up to 1 uM after 18 hrs by lactate dehydrogenase assay. It is filed as cell-based. The conditions noted are these: hcmec/d3, 18 h.
The target in data set [3] is Soluble guanylate cyclase (Homo sapiens) (UniProt Q02153+O75343+P33402+Q02108). As to the kind of experiment: Activation of sGC in human hCMEC/D3 cells assessed as production of cGMP per million cells using [3H]-cGMP after 1 hr by liquid scintillation counting. The conditions noted are these: CMEC/D3. The class given is cell-based. Summed up: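 hCMEC/D3 cells (1×10^6, collagen-coated wells, supplemented EBM-2, 37°C, 5% CO2) switched to Hepes-Ca2+ buffer pH 7.4 with 1 mM IBMX. Exposed 1 h at 37°C to 0.1, 1, 5 or 10 μM; SNP 1 mM as reference NO donor. Ethanol-permeabilized, residue taken up in Tris-EDTA pH 8. cGMP quantified by [3H]-cGMP competitive radioimmunoassay with scintillation counting against a [3H]-cGMP titration curve; expressed as pmol/10^6 cells. Mean ± SEM, one-way ANOVA.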

The target in data set [4] is T1, Amyloid-beta precursor protein (Homo sapiens, UniProt P05067). As to the kind of experiment: Inhibition of Amyloid beta (1 to 40) (unknown origin) aggregation assessed as amount of fibrils formation after 2 hrs by thioflavin T based spectrofluorimetric method. The essentials:
(§1)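 Aβ40 pretreated in HFIP to remove preaggregates, then 30 μM peptide incubated 2 h at room temperature with inhibitor in PBS pH 7.4 (2% HFIP, 5% DMSO). ThT (3 μM, in 50 mM phosphate pH 6.0) fluorescence read at ex 450/em 486 nm. Inhibition = 100 − [(Fi−Fb)/F0×100]. IC50 from 5–7 concentrations in triplicate, ≥3 independent experiments, nonlinear regression; weaker compounds given as % inhibition ± SE at 100 μM.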

The target of data set [5] is Microtubule-associated protein tau (Homo sapiens) (UniProt P10636). Kind of data set: Inhibition of wild type human recombinant tau 2N4R aggregation assessed as reduction of formation rate and number of aggregates at 1 uM after 48 hrs using Congo Red staining. The essentials: (§2)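 Recombinant human tau 2N4R, expressed in E. coli BL21(DE3), used at 8 μM with 300 μg/mL heparin in 35 mM MES pH 7.4, 1 mM DTT at 37°C, alone or with compound at 1 μM (final). Aliquots taken at 2 and 5 days, stained with Congo Red and examined under polarized light; also negatively stained with uranyl acetate for EM at 30,000 magnification.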

For data set [6] the target is unchanged. Kind of data set: Inhibition of wild type human recombinant tau 2N4R aggregation assessed as reduction of formation rate and number of aggregates at 1 uM after 5 days using Congo Red staining. Summed up:
as §2

Data set [7] addresses T1, Amyloid-beta precursor protein. Kind of data set: Inhibition of Amyloid beta (1 to 40) (unknown origin) aggregation assessed as amount of fibrils formation at 100 uM after 2 hrs by thioflavin T based spectrofluorimetric method. Summed up:
as §1

Data set [8] shares this target. As to the kind of experiment: Inhibition of Amyloid beta (1 to 42) (unknown origin) aggregation assessed as amount of fibrils formation after 5 days by thioflavin T based spectrofluorimetric method.
The test system of data set [9] is Brain. As to the kind of experiment: Synaptic plasticity activity in hippocampal brain slices of C57BL/6 mouse assessed as protection against amyloid beta (1 to 42)-induced long-term potentiation inhibition after 20 mins. The class given is functional. Set-up: scale not given: the % may be the effect or the level left. The essentials:
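Hippocampal slices (400 μm) from 30-day-old male C57BL/6 mice, recovered at 32°C in ACSF. Oligomerized Aβ42 (final 200 nM) was mixed with compound (final 2 μM), pre-incubated 30 min, then perfused 20 min before HFS. Schaffer collateral stimulation; CA1 fEPSP peak amplitude recorded 60 min post-HFS. LTP taken as mean over 55–60 min as % of baseline. Mean ± SEM, unpaired t-test.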

T1 sequence (P05067 whole entry): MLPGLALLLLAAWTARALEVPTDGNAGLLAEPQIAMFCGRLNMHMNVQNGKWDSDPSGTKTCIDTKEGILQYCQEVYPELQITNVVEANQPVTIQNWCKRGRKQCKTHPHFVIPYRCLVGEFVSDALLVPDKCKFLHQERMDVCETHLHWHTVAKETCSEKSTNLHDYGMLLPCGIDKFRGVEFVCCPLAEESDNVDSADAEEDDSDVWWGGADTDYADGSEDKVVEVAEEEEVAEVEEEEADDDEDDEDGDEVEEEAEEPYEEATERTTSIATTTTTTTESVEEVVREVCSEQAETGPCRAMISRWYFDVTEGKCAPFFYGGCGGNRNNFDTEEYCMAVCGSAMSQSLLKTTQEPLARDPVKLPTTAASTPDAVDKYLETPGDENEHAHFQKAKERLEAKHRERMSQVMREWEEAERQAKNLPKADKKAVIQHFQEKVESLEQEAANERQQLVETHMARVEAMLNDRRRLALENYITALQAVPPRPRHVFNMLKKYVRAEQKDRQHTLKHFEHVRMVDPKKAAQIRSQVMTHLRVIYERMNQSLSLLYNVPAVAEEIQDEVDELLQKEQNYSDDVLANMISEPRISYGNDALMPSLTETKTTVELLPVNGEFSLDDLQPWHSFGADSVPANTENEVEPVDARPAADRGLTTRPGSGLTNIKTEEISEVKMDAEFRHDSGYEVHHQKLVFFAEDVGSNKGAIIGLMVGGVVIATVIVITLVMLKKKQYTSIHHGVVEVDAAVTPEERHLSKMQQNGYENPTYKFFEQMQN
Chain of Microtubule-associated protein tau (Homo sapiens) (P10636 whole entry): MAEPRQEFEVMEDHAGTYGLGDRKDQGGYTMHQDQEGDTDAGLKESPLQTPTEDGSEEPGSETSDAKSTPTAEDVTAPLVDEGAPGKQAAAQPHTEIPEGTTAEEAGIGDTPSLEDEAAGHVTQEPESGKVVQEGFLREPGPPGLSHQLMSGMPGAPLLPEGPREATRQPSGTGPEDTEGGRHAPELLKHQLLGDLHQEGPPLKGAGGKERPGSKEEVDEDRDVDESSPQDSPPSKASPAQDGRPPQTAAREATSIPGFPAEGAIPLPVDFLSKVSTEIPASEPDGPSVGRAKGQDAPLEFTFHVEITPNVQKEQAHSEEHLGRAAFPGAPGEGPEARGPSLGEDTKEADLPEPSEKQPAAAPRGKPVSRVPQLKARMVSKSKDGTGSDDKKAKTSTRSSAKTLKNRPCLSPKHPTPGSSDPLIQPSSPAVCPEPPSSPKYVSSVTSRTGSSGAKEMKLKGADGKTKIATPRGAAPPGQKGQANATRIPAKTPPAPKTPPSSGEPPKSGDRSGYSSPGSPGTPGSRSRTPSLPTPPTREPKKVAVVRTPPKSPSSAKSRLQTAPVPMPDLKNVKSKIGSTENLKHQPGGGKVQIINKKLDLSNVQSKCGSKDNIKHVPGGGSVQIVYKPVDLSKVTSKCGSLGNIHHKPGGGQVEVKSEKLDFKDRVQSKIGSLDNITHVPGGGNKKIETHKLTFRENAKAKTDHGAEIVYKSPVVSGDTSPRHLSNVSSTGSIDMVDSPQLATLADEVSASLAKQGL

With `CCCOc1ccc2c(c1)N(CC)/C(=C/C=C/c1sc3ccc(OCCC)cc3[n+]1CC)S2.[I-]`, the values for the Activity entry in data set [1], in data set [2] and in [3] were “Non-toxic”, “Non-toxic” and “Dose-dependent effect”, respectively. Also, the inhibition (usually the percentage by which the read-out fell short of the control) in [4] was “inactive”.

In the case of `CCN1/C(=C/C=C/c2sc3ccccc3[n+]2CC)Sc2ccc(Oc3no[n+]([O-])c3S(=O)(=O)c3ccccc3)cc21.[I-]`, the values for the Activity entry in data set [1], in data set [2] and in data set [3] were “Non-toxic”, “Non-toxic” and “Dose-dependent effect”, respectively. For the same compound, the inhibition entry in [5] and in [6] was “Active” in each case. Also, the concentration for half-maximal inhibition (IC50) (usually the concentration needed to halve the response being measured) in data set [4] stood at 21 µM.

`CCN1/C(=C/C=C/c2sc3ccc(OCc4no[n+]([O-])c4C(N)=O)cc3[n+]2CC)Sc2ccc(OCc3no[n+]([O-])c3C(N)=O)cc21.O=S(=O)([O-])C(F)(F)F`: the figures for the Activity result in [1], in data set [2] and in data set [3] were “Non-toxic”, “Non-toxic” and “Dose-dependent effect”, respectively. Also, in [7], the inhibition came out at 17%.

Consider `CCN1/C(=C/C=C/c2sc3ccccc3[n+]2CC)Sc2ccccc21.[I-]`, for which the values for the Activity entry in data set [1], in data set [2] and in data set [9] were “Non-toxic”, “Non-toxic” and 34.7%, respectively. The half-maximal inhibitory concentration (IC50) in data set [8] is 3.3 µM; in data set [4], 3.1 µM.

For `CCN1/C(=C/C=C/c2sc3ccc(OCCCO[N+](=O)[O-])cc3[n+]2CC)Sc2ccc(OCCCO[N+](=O)[O-])cc21.O=S(=O)([O-])C(F)(F)F`, the Activity entry in data set [1] is “Non-toxic”; in data set [2], “Non-toxic”; in [3], “Dose-dependent effect”. Besides, the inhibition result in data set [5] and in data set [6] was “Active” each time. Besides, in [7], the inhibition came out at 26%.

For `CCCOc1ccc2c(c1)N(CC)/C(=C/C=C/c1sc3ccccc3[n+]1CC)S2.[I-]`, the Activity entry in data set [1] is “Non-toxic”; in data set [2], “Non-toxic”; in data set [3] it was “Dose-dependent effect”. Further, the figures for the half-inhibitory concentration (IC50) in data set [8] and in [4] were 0.8 µM and 7 µM, respectively.

With `CN(C)c1ccc2nc3ccc(=[N+](C)C)cc-3sc2c1`, the half-inhibitory concentration (IC50) in [4] came to 4.5 µM.

For `CCN1/C(=C/C=C/c2sc3ccccc3[n+]2CC)Sc2ccc(Oc3no[n+]([O-])c3-c3ccccc3)cc21.[I-]`, the Activity result in data set [1] was “Non-toxic”; in [2], “Non-toxic”; in [3], “Dose-dependent effect”; in data set [9], 90.8%. Further, the inhibition entry in data set [5] and in data set [6] was “Active” throughout. For the same compound, the figures for the IC50 in data set [8] and in data set [4] were 1.6 µM and 1.8 µM, respectively.

In the case of `CCN1/C(=C/C=C/c2sc3ccccc3[n+]2CC)Sc2ccc(OCCCO[N+](=O)[O-])cc21.[I-]`, the Activity entry in [1] was “Non-toxic”; in data set [2], “Non-toxic”; in [3], “Dose-dependent effect”; in [9], 69.3%. The inhibition result in data set [5] and in [6] was “Active” each time. The results for the IC50 in [8] and in data set [4] were 7.7 µM and 8.1 µM, respectively.

As for `CCN1/C(=C/C=C/c2sc3ccccc3[n+]2CC)Sc2ccc(OCc3no[n+]([O-])c3C(N)=O)cc21.[I-]`, the Activity result in data set [1] is “Non-toxic”; in data set [2], “Non-toxic”; in data set [3] it was “Dose-dependent effect”. Also, in data set [7], the inhibition was found to be 26%.
